Laboratory results reported in ChEMBL document CHEMBL1150419, “Structure-activity relationships of a peptide inhibitor of the human FcRn:human IgG interaction” (Bioorg Med Chem, 2008).
Bridge positions count the residues as written; N and C are the ends. Peptide text beside a SMILES is read from it.

Columns and labels:
[1] = target: T1, IgG receptor FcRn large subunit p51 (Homo sapiens, UniProt P55899); assay: Binding affinity to human FcRn at pH 6 by surface plasmon resonance assay
Summary of the method: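 Soluble human FcRn coupled to the dextran surface of a CM5 chip; peptide dilutions flowed over the chip. The equilibrium response at each dilution was plotted against concentration and fitted to a steady-state affinity model to give Kd.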

[2] = target: T1, IgG receptor FcRn large subunit p51; assay: Binding affinity to human FcRn at pH 7.4 by surface plasmon resonance assay
Summary of the method: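 Soluble human FcRn coupled to the dextran surface of a CM5 chip; peptide dilutions flowed over the chip. Equilibrium response at each dilution plotted against concentration, and Kd fitted with a steady-state affinity model.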

[3] = target: T1, IgG receptor FcRn large subunit p51; assay: Inhibition of human IgG binding to soluble human FcRn by ELISA
Summary of the method: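 Biotinylated soluble human FcRn immobilized on neutravidin plates, incubated with hIgG (3 nM, constant) and peptide at varying concentrations for 2 h at 37 °C. After washing, bound hIgG detected with peroxidase-conjugated hIgG-specific Fab fragments.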

T1 sequence (P55899 whole entry): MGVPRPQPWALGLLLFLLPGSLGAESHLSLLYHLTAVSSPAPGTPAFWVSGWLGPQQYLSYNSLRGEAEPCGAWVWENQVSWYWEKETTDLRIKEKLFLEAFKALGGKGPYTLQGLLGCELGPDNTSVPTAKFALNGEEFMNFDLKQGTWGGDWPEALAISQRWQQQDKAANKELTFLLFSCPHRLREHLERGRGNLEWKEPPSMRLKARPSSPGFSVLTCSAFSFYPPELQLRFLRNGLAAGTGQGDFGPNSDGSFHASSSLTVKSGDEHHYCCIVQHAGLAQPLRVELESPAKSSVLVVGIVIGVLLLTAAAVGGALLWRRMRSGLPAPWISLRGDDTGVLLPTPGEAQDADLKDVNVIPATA

Row | Molecule | Kd [1] | Kd [2] | IC50 [3]
1 | CC[C@H](C)[C@@H]1NC(=O)CNC(=O)CNC(=O)[C@H](Cc2ccccc2)NC(=O)[C@H](Cc2cnc[nH]2)NC(=O)CNC(=O)[C@H]([C@@H](C)O)NC(=O)[C@H](C(C)C)NC(=O)[C@@H](NC(=O)CNC(=O)CNC(=O)CN)CSSC[C@@H](C(=O)N[C@@H](CC(N)=O)C(=O)N[C@@H](Cc2ccc(O)cc2)C(=O)N[C@@H](CCC(N)=O)C(=O)O)NC(=O)[C@H](Cc2ccc(O)cc2)NC1=O (H-GGGCVTGHFGGIYCNYQ-OH; disulfide 4-14) | 5200 nM | 35000 nM | 33000 nM
2 | CC(C)C[C@@H](C(=O)N[C@@H](Cc1ccc(O)cc1)C(=O)N1CCC[C@H]1C(=O)N[C@@H](CS)C(=O)O)N(C)C(=O)CN(C)C(=O)CNC(=O)[C@H](Cc1ccccc1)NC(=O)[C@H](Cc1ccsc1)NC(=O)CNC(=O)[C@@H](NC(=O)[C@@H](NC(=O)[C@H](Cc1ccccc1)NC(=O)[C@@H](N)CCCN=C(N)N)C(C)(C)S)[C@@H](C)O | 2000 nM | 3000 nM | 45000 nM
3 | CC[C@H](C)[C@@H]1NC(=O)CNC(=O)[C@H](CC(=O)O)NC(=O)[C@H]([C@@H](C)CC)NC(=O)[C@H](Cc2cnc[nH]2)NC(=O)CNC(=O)[C@H](CCC(=O)O)NC(=O)[C@H]([C@@H](C)CC)NC(=O)[C@@H](NC(=O)[C@H](Cc2ccc(O)cc2)NC(=O)[C@H](CO)NC(=O)[C@@H]2CCCN2)CSSC[C@@H](C(=O)N[C@@H](Cc2ccccc2)C(=O)N[C@@H](CC(N)=O)C(=O)N[C@@H](C)C(=O)O)NC(=O)[C@H](Cc2ccc(O)cc2)NC1=O (H-PSYCIEGHIDGIYCFNA-OH; disulfide 4-14) | 8800 nM | 76000 nM | 49000 nM
4 | CC(C)C[C@@H]1NC(=O)CNC(=O)CNC(=O)[C@H](Cc2ccccc2)NC(=O)[C@H](Cc2cnc[nH]2)NC(=O)CNC(=O)[C@H]([C@@H](C)O)NC(=O)[C@@H](NC(=O)[C@H](Cc2ccccc2)NC(=O)[C@H](CCCN=C(N)N)NC(=O)[C@@H](N)CCC(N)=O)CSSC[C@@H](C(=O)N[C@@H](CC(N)=O)C(=O)NCC(=O)N2CCC[C@H]2C(=O)O)NC(=O)[C@@H]2CCCN2C(=O)[C@H](Cc2ccc(O)cc2)NC1=O | 5700 nM | 45000 nM | 36000 nM
5 | CC(C)C[C@@H](C(=O)N[C@@H](Cc1ccc(O)cc1)C(=O)N1CCC[C@H]1C(=O)N[C@@H](CS)C(=O)O)N(C)C(=O)CN(C)C(=O)CNC(=O)[C@H](Cc1ccccc1)NC(=O)[C@H](CCCN)NC(=O)CNC(=O)[C@@H](NC(=O)[C@@H](NC(=O)[C@H](Cc1ccccc1)NC(=O)[C@@H](N)CCCNC(=N)N)C(C)(C)S)[C@@H](C)O | 1300 nM | 1200 nM | 12000 nM
6 | CC(C)C[C@@H](C(=O)N[C@@H](Cc1ccc(O)cc1)C(=O)N1CCC[C@H]1C(=O)N[C@@H](CS)C(=O)O)N(C)C(=O)CN(C)C(=O)CNC(=O)[C@H](Cc1ccccc1)NC(=O)[C@H](Cc1ccc(N)cc1)NC(=O)CNC(=O)[C@@H](NC(=O)[C@@H](NC(=O)[C@H](Cc1ccccc1)NC(=O)[C@@H](N)CCCNC(=N)N)C(C)(C)S)[C@@H](C)O |  | 1100 nM | 4600 nM
7 | H-QRFSTGHFGGLYPSNGP-OH | 230000 nM |  | > 125000 nM
8 | CC(C)C[C@H](NC(=O)CNC(=O)CNC(=O)[C@@H]1Cc2ccccc2CN1C(=O)[C@H](Cc1cnc[nH]1)NC(=O)CNC(=O)[C@@H](NC(=O)[C@@H](NC(=O)[C@H](Cc1ccccc1)NC(=O)[C@H](CCCNC(=N)N)NC(=O)[C@@H](N)CCC(N)=O)C(C)(C)S)[C@@H](C)O)C(=O)N[C@@H](Cc1ccc(O)cc1)C(=O)N1CCC[C@H]1C(=O)N[C@@H](CS)C(=O)N[C@@H](CC(N)=O)C(=O)NCC(=O)N1CCC[C@H]1C(=O)O | > 250000 nM |  | > 125000 nM

Further molecules by falling Kd [1], results first:

Row | Kd [1] | Kd [2] | IC50 [3] | Molecule
9 | 1300 nM | 1100 nM | 40000 nM | CC(C)C[C@@H](C(=O)N[C@@H](Cc1ccc(O)cc1)C(=O)N1CCC[C@H]1C(=O)N[C@@H](CS)C(=O)O)N(C)C(=O)CN(C)C(=O)CNC(=O)[C@H](Cc1ccccc1)NC(=O)[C@H](CCCCN)NC(=O)CNC(=O)[C@@H](NC(=O)[C@@H](NC(=O)[C@H](Cc1ccccc1)NC(=O)[C@@H](N)CCCN=C(N)N)C(C)(C)S)[C@@H](C)O
10 | 670 nM |  | 4100 nM | Cc1cccc(C[C@H](NC(=O)[C@H](Cc2cnc[nH]2)NC(=O)CNC(=O)[C@@H](NC(=O)[C@@H](NC(=O)[C@H](Cc2ccccc2)NC(=O)[C@H](CCCN=C(N)N)NC(=O)[C@@H](N)CCC(N)=O)C(C)(C)S)[C@@H](C)O)C(=O)NCC(=O)NCC(=O)N[C@@H](CC(C)C)C(=O)N[C@@H](Cc2ccc(O)cc2)C(=O)N2CCC[C@H]2C(=O)N[C@@H](CS)C(=O)N[C@@H](CC(N)=O)C(=O)NCC(=O)N2CCC[C@H]2C(=O)O)c1
11 | 500 nM | 500 nM | 5500 nM | CC(C)C[C@@H](C(=O)N[C@@H](Cc1ccc(O)cc1)C(=O)N1CCC[C@H]1C(=O)N[C@@H](CS)C(=O)O)N(C)C(=O)CN(C)C(=O)CNC(=O)[C@H](Cc1ccccc1)NC(=O)[C@H](CCCNC(=N)N)NC(=O)CNC(=O)[C@@H](NC(=O)[C@@H](NC(=O)[C@H](Cc1ccccc1)NC(=O)[C@@H](N)CCCNC(=N)N)C(C)(C)S)[C@@H](C)O
12 | 200 nM |  | 1000 nM | Cc1ccccc1C[C@H](NC(=O)[C@H](Cc1cnc[nH]1)NC(=O)CNC(=O)[C@@H](NC(=O)[C@@H](NC(=O)[C@H](Cc1ccccc1)NC(=O)[C@H](CCCNC(=N)N)NC(=O)[C@@H](N)CCC(N)=O)C(C)(C)S)[C@@H](C)O)C(=O)NCC(=O)NCC(=O)N[C@@H](CC(C)C)C(=O)N[C@@H](Cc1ccc(O)cc1)C(=O)N1CCC[C@H]1C(=O)N[C@@H](CS)C(=O)N[C@@H](CC(N)=O)C(=O)NCC(=O)N1CCC[C@H]1C(=O)O
13 | 74 nM | 73 nM |  | CC(C)C[C@@H](C(=O)N[C@@H](Cc1ccc(O)cc1)C(=O)N1CCC[C@H]1C(=O)N[C@@H](CS)C(=O)O)N(C)C(=O)CN(C)C(=O)CNC(=O)[C@H](Cc1ccccc1)NC(=O)[C@H](Cc1ccc(N=C(N)N)cc1)NC(=O)CNC(=O)[C@@H](NC(=O)[C@@H](NC(=O)[C@H](Cc1ccccc1)NC(=O)[C@@H](N)CCCN=C(N)N)C(C)(C)S)[C@@H](C)O
14 | 67 nM | 280 nM | 1300 nM | CC(C)C[C@@H](C(=O)N[C@@H](Cc1ccc(O)cc1)C(=O)N1CCC[C@H]1C(=O)N[C@@H](CS)C(=O)O)N(C)C(=O)CN(C)C(=O)CNC(=O)[C@H](Cc1ccccc1)NC(=O)[C@H](Cc1ccncc1)NC(=O)CNC(=O)[C@@H](NC(=O)[C@@H](NC(=O)[C@H](Cc1ccccc1)NC(=O)[C@@H](N)CCCNC(=N)N)C(C)(C)S)[C@@H](C)O
15 | 64 nM | 260 nM |  | CC(C)C[C@@H](C(=O)N[C@@H](Cc1ccc(O)cc1)C(=O)N1CCC[C@H]1C(=O)N[C@@H](CS)C(=O)O)N(C)C(=O)CN(C)C(=O)CNC(=O)[C@H](Cc1ccccc1)NC(=O)[C@H](Cc1cccnc1)NC(=O)CNC(=O)[C@@H](NC(=O)[C@@H](NC(=O)[C@H](Cc1ccccc1)NC(=O)[C@@H](N)CCCNC(=N)N)C(C)(C)S)[C@@H](C)O
16 | 44 nM |  | 620 nM | CC(C)C[C@@H](C(=O)N[C@@H](Cc1ccc(O)cc1)C(=O)N1CCC[C@H]1C(=O)N[C@@H](CS)C(=O)O)N(C)C(=O)CN1CCCC[C@@H](NC(=O)[C@H](Cc2ccccc2)NC(=O)[C@H](Cc2cnc[nH]2)NC(=O)CNC(=O)[C@@H](NC(=O)[C@H](NC(=O)[C@H](Cc2ccccc2)NC(=O)[C@@H](N)CCCNC(=N)N)C(C)(C)S)[C@@H](C)O)C1=O
